Bcl-W Bim block: human Bim-Bcl-W interaction inhibition. Q92843. inhibition, % at 10 µM. 190,000 tested, 0.02% active. bead-based flow cytometry, Bim peptide-Bcl-W binding;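 also: 0% = bound tracer without compound and 100% = peptide blocker; higher means less fluorescent Bim peptide bound to Bcl-W beads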
Target sequence (Q92843 whole entry, looked up): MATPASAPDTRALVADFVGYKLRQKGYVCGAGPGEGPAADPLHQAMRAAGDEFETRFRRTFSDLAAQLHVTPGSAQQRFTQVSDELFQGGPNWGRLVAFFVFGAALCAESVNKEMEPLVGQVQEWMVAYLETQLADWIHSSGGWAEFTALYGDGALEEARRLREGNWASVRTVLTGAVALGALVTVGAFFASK
Calb biofilm kill: mixtures killing C. albicans biofilm. C. albicans biofilm persisters + clotrimazole, fluorescence viability; primary screen in compound mixtures of four per well. AID 1242. inhibition, % at 7.6 µM. 120,000 tested, 0.02% active;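 active = inhibition above 30.3% in the primary screen of four-compound pools, then above 30% when the compound was retested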;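 also: compounds exposed to preformed 24 h biofilms for 48 h; 0% = untreated biofilm control and 100% = clotrimazole plus chlorhexidine kill blank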
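Test system: C. albicans CAF4-2 wild-type biofilms; buffer or medium: RPMI/MOPS medium, pH 7.0; schedule: 24 h biofilm formation, then 48 h compound exposure, 37 °C; detection: Alamar Blue fluorescence; measure: percent inhibition of biofilm viability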
Bcl-2 Bim block: human Bim-Bcl-2 interaction inhibition; 190,000 tested, 0.06% active; inhibition, % at 10 µM; Bead-based flow cytometry, Bim peptide-Bcl-2 binding; P10415; in the data active = inhibition above about 40%;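 also: 0% = no compound wells with probe peptide and 100% = reference peptide inhibitor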
Bcl-B Bim block: human Bim-Bcl-B interaction inhibition; Q9HD36; bead-based flow cytometry, Bim peptide-Bcl-B binding; inhibition, % at 10 µM; 190,000 tested, 0.073% active; AID 951;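 also: 0% = tracer peptide without compound and 100% = reference inhibitor peptide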
Target sequence (Q9HD36 whole entry, looked up): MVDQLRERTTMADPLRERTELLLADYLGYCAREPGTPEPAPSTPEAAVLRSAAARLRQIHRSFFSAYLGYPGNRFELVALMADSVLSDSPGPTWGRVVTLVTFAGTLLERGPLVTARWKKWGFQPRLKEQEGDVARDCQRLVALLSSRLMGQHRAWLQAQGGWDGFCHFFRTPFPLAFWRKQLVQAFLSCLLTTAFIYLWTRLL
Bim-Bfl-1: human Bim-Bfl-1 interaction inhibition; Q16548; Bead-based flow cytometry, Bim-Bfl-1 binding inhibition; inhibition, % at 10 µM; 190,000 tested, 0.12% active;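 also: 0% = wells without compound plus tracer and 100% = blocker peptide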
Target sequence (Q16548 whole entry, looked up): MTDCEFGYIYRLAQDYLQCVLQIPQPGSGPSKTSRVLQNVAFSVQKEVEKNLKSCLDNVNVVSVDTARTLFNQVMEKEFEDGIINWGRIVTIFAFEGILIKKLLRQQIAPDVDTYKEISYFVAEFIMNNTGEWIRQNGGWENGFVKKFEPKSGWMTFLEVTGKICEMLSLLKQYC
Bim-Bcl-XL: disrupts Bim peptide binding to human Bcl-XL; 190,000 tested, 0.04% active; inhibition, % at 10 µM; bead flow cytometry, fluorescence
* hit, by the source's call; / = no result shown. Shown are actives, neighbours in structure and some others; about 0.19% of the full set was active somewhere. Rule as the data show it, unless noted: active = inhibition above about 40%.

SMILES	Bcl-W Bim block	Calb biofilm kill	Bcl-2 Bim block	Bcl-B Bim block	Bim-Bfl-1	Bim-Bcl-XL
O=C(Nc1ccc2nc(-c3ccco3)c(-c3ccco3)nc2c1)N1CCCCCC1	35	/	31	10	54*	19
CN(C)S(=O)(=O)N(CC(=O)Nc1ccccc1C(F)(F)F)c1ccccc1	17	/	86*	/	/	19
Cc1ccc(S(=O)(=O)/N=C2/C=C(Sc3ncn[nH]3)C(=O)c3ccccc32)cc1	13	19	18	-5	62*	0
CCNC(=O)c1ccccc1SCC(=O)Nc1ccc(F)cc1	4	16	0	-2	-2	-2
O=C(O)c1cccc(NS(=O)(=O)c2ccc3c(c2)C(=O)c2ccccc2C3=O)c1	/	9	/	/	/	/
O=c1[nH]c(SCc2nc3ccccc3c(=O)n2-c2ccccc2C(F)(F)F)nc2ccccc12	35	5	23	16	34	41*
CC(C)(C)c1ncc(S(=O)(=O)c2ccc(C(F)(F)F)cn2)c(N)n1	/	12	/	/	/	/
CCOc1cc(/C=C2/N=C(C)C(C(=O)OC)=C2O)ccc1O	59*	10	59*	44*	58*	34
CCCCOc1ccc(CSC(CC(=O)O)C(=O)O)cc1 (stereo unspecified)	1	/	-7	-6	-16	-5
Nc1nc2c(s1)COc1ccccc1-2	-1	21	1	-23	4	-4
Cc1ccc(S(=O)(=O)/N=C2/C=C(Sc3ncn[nH]3)C(=O)c3ccccc32)c(C)c1	29	19	21	12	69*	5
C#CCn1c(=O)cc(C)c2ccccc21	1	14	-4	-4	-5	-1
COc1cscc1C(=O)O	/	17	/	/	/	/
C=C1c2cccc(O)c2C(O)=C2C(=O)[C@]3(O)C(O)=C(C(N)=O)C(=O)[C@@H](N(C)C)[C@@H]3[C@@H](O)[C@H]12	-7	24	-1	1	0	-8
c1coc(C2Nc3cccc4cccc(c34)N2)c1	36	/	16	4	42*	11
COc1c(F)c(F)c(C(=O)Nc2ccccc2N2CCN(C(=O)C(C)C)CC2)c(F)c1F	12	/	83*	/	/	18
CCN(CC)C(=O)C1CCCN(c2ncnc3c2cnn3-c2cccc(C)c2)C1 (stereo unspecified)	6	/	-5	-1	-12	1
CCN(Cc1ccccc1)C(=O)CSc1nc(C)cc(=O)[nH]1	-3	15	0	-6	-4	-6
O=C(CNC(=O)c1ccco1)NCC(=O)OCc1ccccc1Br	23	/	89*	/	/	29
COc1cc2c(cc1OC)C(c1ccccc1F)OC(=O)C2 (stereo unspecified)	89*	13	98*	97*	59*	72*
COC(=O)c1c(NC(=O)COc2ncnc3ccccc23)sc(C)c1C	-4	15	38	55*	6	-1
CC1CCN(C2(O)C(=O)Nc3ccc(Br)cc32)CC1 (stereo unspecified)	17	10	47*	57*	6	63*
CSc1ccccc1NC(=O)CN(c1ccccc1)S(=O)(=O)N(C)C	0	/	0	-6	-10	-2
COC(=O)c1[nH]c2ccccc2c1NC(=O)c1ccccc1[N+](=O)[O-]	6	14	-6	44*	-2	2
COc1ccc(C(=O)NC(=S)N2CCNC(=O)C2)cc1Br	3	-10	79*	70*	71*	4
SMILES	Bcl-W Bim block	Calb biofilm kill	Bcl-2 Bim block	Bcl-B Bim block	Bim-Bfl-1	Bim-Bcl-XL
Cc1ccc(/C=N/NC(=O)CSc2nnc(-c3ccccc3)n2-c2ccc(Cl)cc2)o1	-3	6	-1	-42	1	-2
CN(C)[C@@H]1C(=O)C(C(=O)NCN2CCCC2)=C(O)[C@@]2(O)C(=O)C3=C(O)c4c(O)cccc4[C@@](C)(O)C3CC12 (stereo partly specified)	21	6	37	43*	19	10
COc1ccc(C2=Nn3c(nnc3-c3ccco3)SC2)cc1OC	29	/	14	26	8	44*
CCc1cc(SC#N)cc(CC)c1NC(=O)CCl	-6	3	-5	-15	-1	-9
COc1ccc(/C=C2\SC(=O)NC2=S)cc1OC	18	10	53*	28	16	9
C=CCn1c(C)c(C(C)=O)c(N2CCOCC2)nc1=S	29	/	29	29	48*	38
Cc1cc(Br)cnc1NC(=S)Nc1ccc(F)cc1F	-1	6	0	-9	-5	-6
CN(C(=O)COC(=O)c1nc(Cl)c(Cl)c(Cl)c1Cl)C1CCS(=O)(=O)C1 (stereo unspecified)	0	-1	-1	1	-4	3
Cc1ccccc1N1CCN(CCCCN2C(=O)C3CCCN3C2=O)CC1 (stereo unspecified)	-1	17	0	-2	1	-7
COc1ccc(-c2noc(COc3ccc4c(c3)OCO4)n2)cc1OC	18	/	85*	/	/	23
Cc1ccc(NC(=O)NCc2ccccn2)cc1	0	12	0	-1	-3	0
Nc1ccc(N2CCN(CCCCN3C(=O)C4CCCN4C3=O)CC2)cc1 (stereo unspecified)	25	5	12	63*	8	24
Cc1cc(N2CCOCC2)ccc1/C=C\[N+](=O)[O-]	0	0	4	-12	16	0
O=C(O)C1C2CCC(C2)C1C(=O)NCc1ccco1 (stereo unspecified)	1	/	-3	-4	-14	-4
COC(=O)/C(=C/c1ccc(F)cc1)NC(C)=O	-4	17	28	48*	1	0
CNC(=S)N(Cc1cccs1)Cc1cc2ccc(OC)cc2[nH]c1=O	26	11	30	29	47*	35
CCC1=NNc2cccc3c(OC)ccc1c23	66*	/	64*	100*	56*	75*
CCCC(=O)Nc1ccc(-c2csc(N/N=C\c3ccncc3)n2)cc1	/	5	/	/	/	/
CC(=O)NC(Cc1c[nH]c2ccccc12)C(=O)OCC(=O)N1CCCCCC1 (stereo unspecified)	0	9	0	1	-2	-1
O=C(/C=C/NNC(=O)c1ccccc1)c1ccc(Br)cc1	0	/	-7	-7	-14	-6
CN(C)c1ccc(/C=C2/SC(=O)N(CCN=C3NS(=O)(=O)c4ccccc43)C2=O)cc1	71*	14	91*	92*	48*	50*
COc1cc(NC(=O)c2cccc(Br)c2)nc(OC)n1	0	24	0	-2	-7	-2
CCC(CO)[n+]1c(C)cc(/C=C2\Sc3ccccc3N2Cc2ccccc2)cc1C (stereo unspecified)	-4	35*	-2	-32	8	-1
Cc1cc(N/C(=N/S(=O)(=O)c2ccc(F)cc2)c2ccccc2)n(-c2ccccc2)n1	-2	11	-1	-2	-2	-2
COc1cc(C2Nc3cccc4cccc(c34)N2)cc(OC)c1O	42*	/	16	-3	57*	12
O=S(=O)([O-])CCC[n+]1c(/C=C\Nc2ccccc2)oc2ccc(-c3ccccc3)cc21	-1	0	-5	-4	-5	-2
Cc1nc2scc(-c3ccccc3)c2c(=O)n1N=C1C=CC(=O)C=C1	19	-17	17	-1	40*	4
